Laboratory results from ChEMBL document CHEMBL4680135, “Design, synthesis and biological evaluation of indole-2-carboxylic acid derivatives as IDO1/TDO dual inhibitors” (Eur J Med Chem, 2020).
Activity calls are given as the source filed them. The rule behind the calls is not given here.

Key:
[1] = target: Indoleamine 2,3-dioxygenase 1 (Homo sapiens, UniProt P14902); experiment: Inhibition of recombinant human IDO1 assessed as reduction in kynurenine formation using L-tryptophan as substrate incubated for 45 mins by microplate reader assay
T-lymphocyte = experiment: Reversal of IDO1/TDO-mediated suppression of mouse T-lymphocyte proliferation assessed as increase in mytomycin C treated LLC cells stimulated T-cells proliferation at 10 uM incubated for 3 days by Cell Titer Glo luminescent cell viability assay; format: cell-based; conditions: time 3.0 day
How it was run: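 Responder T lymphocytes from BALB/c mouse splenocytes (1×10^5/well) in RPMI 1640 with 10% FBS co-cultured with 1×10^4 LLC stimulator cells pretreated with mitomycin C (final 25 µg/mL, 37 °C, 1 h, washed thrice), plus compound; 37 °C, 5% CO₂, 3 days. Proliferation by CellTiter-Glo luminescence; mean of three replicate wells with SEM.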

A 172 [2] = experiment: Inhibition of IDO1/TDO in IFNgamma-stimulated human A172 cells assessed as reduction in kynurenine formation at 50 uM using L-tryptophan as substrate incubated for 48 hrs by microplate reader analysis relative to control; format: cell-based
How it was run: (§1)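 A172 cells seeded at 4×10^4/well, next day given compound in 10% serum medium with IFNγ (final 100 ng/mL) and Trp (final 1 mmol/L), 48 h. Supernatant treated with 30% (w/v) TCA, heated 65 °C 15 min, mixed with 2% p-dimethylaminobenzaldehyde in acetic acid; kynurenine pigment read at 490 nm.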

[3] = Toxicity in C57BL/6 mouse xenografted with mouse B16F10 cells assessed as body weight loss at 50 to 100 mg/kg, po administered for 19 consecutive days; format: organism-based; conditions: in vivo, 456 h, dose 50-100 mg/kg, time 19 day
How it was run: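 B16F10 cells (1×10^6) implanted subcutaneously in C57BL/6 mice on day 0; daily oral treatment from day 1 with compound suspended in 0.5% CMC-Na, vehicle group receiving 0.5% CMC-Na. Body weight of treated mice compared against vehicle control group.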

A 172 [4] = experiment: Inhibition of IDO1/TDO in IFNgamma-stimulated human A172 cells assessed as reduction in kynurenine formation at 100 uM using L-tryptophan as substrate incubated for 48 hrs by microplate reader analysis relative to control; format: cell-based; how it was run: as §1
B16-F10 [5] = experiment: Antitumor activity against mouse B16F10 cells xenografted in C57BL6 mouse assessed as tumor growth inhibition at 50 mg/kg, po administered for 19 consecutive days relative to control; format: functional; conditions: 456 h, time 19 day, read-out: TGI
How it was run: (§2)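 B16F10 melanoma cells harvested in saline; 1×10^6 cells injected subcutaneously into C57BL/6 mice on day 0. Mice randomized; daily oral dosing from day 1, compound in 0.5% CMC-Na, vehicle controls given 0.5% CMC-Na orally; cyclophosphamide 100 mg/kg i.p. as reference group.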

[6] = target: Tryptophan 2,3-dioxygenase (Homo sapiens, UniProt P48775); experiment: Inhibition of recombinant human TDO assessed as reduction in kynurenine formation using L-tryptophan as substrate incubated for 45 mins by microplate reader assay
How it was run: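 Purified recombinant human TDO (0.05 μM) in 100 mM potassium phosphate pH 6.5 with 40 mM neutralized ascorbate, 200 μg/mL catalase, 20 μM methylene blue, L-Trp substrate and compound; 37 °C, 45 min. Stopped with 30% TCA, 65 °C 15 min, then 2% p-dimethylaminobenzaldehyde in acetic acid; absorbance 490 nm; IC50 by curve fitting.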

B16-F10 [7] = experiment: Antitumor activity against mouse B16F10 cells xenografted in C57BL/6 mouse assessed as tumor growth inhibition at 100 mg/kg, po administered for 19 consecutive days relative to control; format: functional; conditions: 456 h, time 19 day, read-out: TGI; how it was run: as §2

Sequence of Tryptophan 2,3-dioxygenase (P48775 whole entry): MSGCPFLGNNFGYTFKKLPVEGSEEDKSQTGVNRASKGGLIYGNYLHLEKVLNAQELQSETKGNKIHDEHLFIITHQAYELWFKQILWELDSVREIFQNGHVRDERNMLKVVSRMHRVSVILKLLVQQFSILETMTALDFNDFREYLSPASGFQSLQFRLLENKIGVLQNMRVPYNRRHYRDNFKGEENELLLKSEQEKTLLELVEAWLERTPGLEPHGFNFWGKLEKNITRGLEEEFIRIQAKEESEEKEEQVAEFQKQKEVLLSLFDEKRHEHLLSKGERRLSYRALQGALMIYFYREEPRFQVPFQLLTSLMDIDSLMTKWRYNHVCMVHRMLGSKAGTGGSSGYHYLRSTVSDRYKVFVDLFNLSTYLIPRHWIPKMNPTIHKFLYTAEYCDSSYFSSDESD
Sequence of Indoleamine 2,3-dioxygenase 1 (P14902 whole entry): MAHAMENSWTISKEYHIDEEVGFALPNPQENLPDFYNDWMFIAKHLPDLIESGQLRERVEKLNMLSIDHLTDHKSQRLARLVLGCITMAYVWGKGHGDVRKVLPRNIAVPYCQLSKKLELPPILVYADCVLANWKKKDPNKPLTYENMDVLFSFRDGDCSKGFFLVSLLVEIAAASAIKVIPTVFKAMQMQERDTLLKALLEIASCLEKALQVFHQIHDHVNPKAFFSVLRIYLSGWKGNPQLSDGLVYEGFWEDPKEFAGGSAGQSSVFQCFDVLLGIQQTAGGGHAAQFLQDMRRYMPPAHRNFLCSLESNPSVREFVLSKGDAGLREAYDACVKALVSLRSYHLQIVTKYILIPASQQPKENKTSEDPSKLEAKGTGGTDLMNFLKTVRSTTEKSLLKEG

SMILES | IC50 [1] [µM] | Activity (T-lymphocyte) | inhibition (A 172 [2]) [%] | Activity [3] | inhibition (A 172 [4]) [%] | inhibition in vivo at 50 mg/kg (B16-F10 [5]) [%] | IC50 [6] [µM] | inhibition in vivo at 100 mg/kg (B16-F10 [7]) [%]
COc1cc(Nc2cc(NC(C)=O)cc3[nH]c(C(=O)O)cc23)cc(OC)c1OC | 3.18 | Active | 55.9 | Non-Toxic | 77.7 | 43.2 | 7.12 | 44.7
CC(=O)Nc1cc(Nc2ccc(F)cc2)c2cc(C(=O)O)[nH]c2c1 | 5.28 |  |  |  |  |  | 7.69 | 
CC(=O)Nc1cc(Nc2ccc(C(F)(F)F)cc2)c2cc(C(=O)O)[nH]c2c1 | 55.5 |  |  |  |  |  | 23.2 | 
COc1cc(Nc2cc(NC(C)=O)cc3[nH]c(C(=O)O)cc23)ccc1F | 1.23 |  |  |  |  |  | 2.49 | 
CC(=O)Nc1cc(Nc2ccc(F)c(OC(F)(F)F)c2)c2cc(C(=O)O)[nH]c2c1 | 1.37 |  |  |  |  |  | 3.62 | 
CCCOc1cc(Nc2cc(NC(C)=O)cc3[nH]c(C(=O)O)cc23)ccc1F | 1.48 |  |  |  |  |  | 4.46 | 
